Assay results as given in ChEMBL document CHEMBL1121519, “Basic antiinflammatory compounds. N,N',N''-Trisubstituted guanidines” (J Med Chem, 1980).

How the values were obtained:
[1] = system: Rattus norvegicus; assay: Percent inhibition of carrageenan paw edema in rat, administered orally at a dose of one tenth of oral lethal dose in mice; format: functional
Outline: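 1 h later, 0.1 mL of 1% carrageenan was injected into the right hind-paw plantar tissue. Paw swelling was measured by mercury-displacement plethysmometry 3 h after carrageenan, compared with controls.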

[2] = Lethal dose in mice determined by Litchfield and Wilcoxon methods after peroral administration.; format: toxicity, organism-based; settings: mouse, in vivo, po
Outline: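 Median lethal dose found after oral dosing of mice, four mice per dose level, and calculated by the Litchfield–Wilcoxon method.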

[3] = biological target: Cyclooxygenase (Bos taurus) (UniProt O62664+O62698); assay: Inhibition of prostaglandin synthetase in bovine seminal vesicle microsomes using Beckman liquid scintillation counter at 10 e-5 M; settings: Microsome

Cc1ccc2nccc(N/C(=N/C3CCCCC3)Nc3nccs3)c2c1
Inhibition [1]: 12% | LD50 [2]: > 1000 mg/kg | inhibition [3]: 7.2%

Cc1cc(N/C(=N/C2CCCCC2)Nc2nncs2)c2ccccc2n1
Inhibition [1]: 40% | LD50 [2]: 250 mg/kg | inhibition [3]: 15.1%

CCCCC(CC)C/N=C(/Nc1nccs1)Nc1cc(C)nc2ccccc12 (configuration not stated)
Inhibition [1]: 28% | LD50 [2]: > 1000 mg/kg | inhibition [3]: 2.1%

Cc1cc(N/C(=N/C(C)(C)C)NCCO)c2ccccc2n1
Inhibition [1]: 40% | LD50 [2]: 600 mg/kg | inhibition [3]: 2.8%

Cc1cc(N/C(=N\C(C)CCCC(C)C)Nc2nccs2)c2ccccc2n1 (configuration not stated)
Inhibition [1]: 25% | LD50 [2]: > 1000 mg/kg | inhibition [3]: 1.7%

Cc1cc(N/C(=N/C2CCCCC2)Nc2ccccc2)c2ccccc2n1
Inhibition [1]: 38% | LD50 [2]: 300 mg/kg | inhibition [3]: 10%

Cc1cc(N/C(=N/C2CCCCC2)Nc2ccccn2)c2ccccc2n1
Inhibition [1]: 23% | LD50 [2]: > 1000 mg/kg | inhibition [3]: 0.4%

Cc1cc(NC(=N)NC2CCCCC2)c2ccccc2n1
LD50 [2]: > 1000 mg/kg

CC(C)(C)/N=C(\Nc1nccs1)Nc1ccnc2ccccc12
Inhibition [1]: 29% | LD50 [2]: > 1000 mg/kg | inhibition [3]: 23.8%

CC(C)(C)/N=C(\Nc1cnc2ccccc2c1)Nc1nccs1
Inhibition [1]: 36% | LD50 [2]: > 1000 mg/kg | inhibition [3]: -1%

CC(C)(C)N=C(Nc1nccs1)Nc1nccs1
Inhibition [1]: 49% | LD50 [2]: > 1000 mg/kg | inhibition [3]: 13.1%

CC(C)(C)/N=C(/Nc1nccs1)Nc1cccc2ncccc12
Inhibition [1]: 21% | LD50 [2]: > 1000 mg/kg | inhibition [3]: 9%

Cc1cc(N/C(=N/CC2CCCCC2)Nc2nccs2)c2ccccc2n1
Inhibition [1]: 50% | LD50 [2]: > 1000 mg/kg | inhibition [3]: 21%

Cc1cc(N/C(=N/C(C)(C)C)Nc2nnc(S)s2)c2ccccc2n1
Inhibition [1]: 16% | LD50 [2]: > 1000 mg/kg | inhibition [3]: 6%

CC(C)(C)/N=C(\N)Nc1nccs1.O=C(O)/C=C\C(=O)O
Inhibition [1]: 54% | LD50 [2]: 600 mg/kg | inhibition [3]: 29%

CC(C)(C)/N=C(\Nc1nccs1)Nc1ccnc2cc(C(F)(F)F)ccc12
Inhibition [1]: 32% | LD50 [2]: > 1000 mg/kg

Cc1cc(N/C(=N/C2CCCCC2)Nc2ncc(C(=O)O)s2)c2ccccc2n1
Inhibition [1]: 30% | LD50 [2]: > 1000 mg/kg | inhibition [3]: 8.4%

Cc1ccc2cc(N/C(=N\C(C)(C)C)Nc3nccs3)ccc2n1
Inhibition [1]: 43% | LD50 [2]: > 1000 mg/kg | inhibition [3]: 3.7%

Cc1c(Cl)cccc1N/C(=N\C(C)(C)C)Nc1nccs1
Inhibition [1]: 17% | LD50 [2]: > 1000 mg/kg | inhibition [3]: 9.5%

CC(C)(C)/N=C(\Nc1ccccn1)Nc1nccs1
Inhibition [1]: 83% | LD50 [2]: > 1000 mg/kg | inhibition [3]: 6.9%

Cc1ccc2nc(C)cc(N/C(=N/C(C)(C)C)Nc3nccs3)c2c1
Inhibition [1]: 42% | LD50 [2]: > 1000 mg/kg | inhibition [3]: -7.5%

CCC(C)(C)/N=C(\Nc1ncccn1)Nc1nccs1
Inhibition [1]: 20% | LD50 [2]: > 1000 mg/kg | inhibition [3]: 27.5%

Cc1cc(N/C(=N/C2CCC(C)CC2)Nc2nccs2)c2ccccc2n1 (configuration not stated)
Inhibition [1]: 39% | LD50 [2]: > 1000 mg/kg | inhibition [3]: 12.6%

Cc1cc(N/C(=N/C(C)(C)C)Nc2nc(C)c(C)s2)c2ccccc2n1
Inhibition [1]: 19% | LD50 [2]: > 1000 mg/kg | inhibition [3]: 64.2%

CCCc1cc(N/C(=N/C2CCCCC2)Nc2nccs2)c2ccccc2n1
Inhibition [1]: 54% | LD50 [2]: > 1000 mg/kg | inhibition [3]: 56%

Cc1ccc2cccc(N/C(=N\C(C)(C)C)Nc3nccs3)c2n1
Inhibition [1]: 4% | LD50 [2]: > 1000 mg/kg | inhibition [3]: 7%

CC(C)(C)/N=C(/Nc1nccs1)Nc1nccc2ccccc12
Inhibition [1]: 18% | LD50 [2]: > 1000 mg/kg | inhibition [3]: 3.4%

CCC(C)(C)/N=C(\Nc1cccnc1)Nc1nccs1
Inhibition [1]: 82% | LD50 [2]: > 1000 mg/kg | inhibition [3]: 0%

CC(C)(C)/N=C(\Nc1nccs1)Nc1cc(-c2ccccc2)nc2ccccc12
Inhibition [1]: 40% | LD50 [2]: > 1000 mg/kg | inhibition [3]: < 10%

Cc1cc(N/C(=N\C2CCCC2)Nc2nccs2)c2ccccc2n1
Inhibition [1]: 52% | LD50 [2]: 600 mg/kg | inhibition [3]: 58.7%

Cc1cc(N/C(=N\C(C)(C)CC(C)(C)C)Nc2nccs2)c2ccccc2n1
Inhibition [1]: 25% | LD50 [2]: > 1000 mg/kg | inhibition [3]: 49.3%

CC(C)(C)/N=C(\Nc1ccncc1)Nc1nccs1
Inhibition [1]: 15% | LD50 [2]: 300 mg/kg

Cc1cc(N/C(=N/C(C)(C)C)Nc2ccccc2)c2ccccc2n1
Inhibition [1]: 34% | LD50 [2]: 40 mg/kg | inhibition [3]: 43.9%

COc1cc(N/C(=N\C(C)(C)C)Nc2nccs2)c2ncccc2c1
LD50 [2]: > 1000 mg/kg | inhibition [3]: 5%

Cc1cc(N/C(=N/C2CCCCC2)Nc2c(C)noc2C)c2ccccc2n1
Inhibition [1]: 17% | LD50 [2]: > 1000 mg/kg | inhibition [3]: 19.3%

Cc1cc(N/C(=N/C(C)(C)C)Nc2nc3ccccc3s2)c2ccccc2n1
Inhibition [1]: 18% | LD50 [2]: > 1000 mg/kg | inhibition [3]: 51.8%

CC(C)(C)/N=C(\Nc1ccc2ccccc2n1)Nc1nccs1
Inhibition [1]: 32% | LD50 [2]: > 1000 mg/kg

Cc1cc(N/C(=N/C2CCCC(C)C2C)Nc2nccs2)c2ccccc2n1.Cl (configuration not stated)
Inhibition [1]: 47% | LD50 [2]: > 1000 mg/kg | inhibition [3]: 7%

c1ccc2c(N/C(=N/C3CCCCC3)Nc3nccs3)ccnc2c1
Inhibition [1]: 46% | LD50 [2]: > 1000 mg/kg | inhibition [3]: 21.2%

Cc1cc(N/C(=N\C(C)C(C)(C)C)Nc2nccs2)c2ccccc2n1 (configuration not stated)
Inhibition [1]: 36% | LD50 [2]: > 1000 mg/kg | inhibition [3]: 4%

CC(C)(C)/N=C(/Nc1nccs1)Nc1cccc2c(O)cccc12
Inhibition [1]: 22% | LD50 [2]: > 1000 mg/kg

Cc1cc(N/C(=N\C(C)(C)C)Nc2nccs2)ccn1
Inhibition [1]: 13% | LD50 [2]: 250 mg/kg | inhibition [3]: 14.9%

Cc1cc(N/C(=N/C2CCCCC2)Nc2nc(C(=O)O)cs2)c2ccccc2n1
Inhibition [1]: 9% | LD50 [2]: > 1000 mg/kg | inhibition [3]: 2.9%

CCCCCCCCCCCCCCCCCC/N=C(\Nc1nccs1)Nc1cc(C)nc2ccccc12.Cl
Inhibition [1]: 5% | LD50 [2]: > 1000 mg/kg | inhibition [3]: 7%

CCOC(=O)c1cnc(/N=C(\Nc2cc(C)nc3ccccc23)NC(C)(C)C)s1
Inhibition [1]: 16% | LD50 [2]: > 1000 mg/kg | inhibition [3]: 15.8%

CCc1cc(N/C(=N/C2CCCCC2)Nc2nccs2)c2ccccc2n1
Inhibition [1]: 24% | LD50 [2]: > 1000 mg/kg | inhibition [3]: 67%

CCC(C)/N=C(/Nc1nccs1)Nc1cc(C)nc2ccccc12 (configuration not stated)
Inhibition [1]: 57% | LD50 [2]: 400 mg/kg | inhibition [3]: 10.5%

Cc1cc(N/C(=N/C(C)(C)C)Nc2ccccn2)c2ccccc2n1
Inhibition [1]: 36% | LD50 [2]: > 1000 mg/kg | inhibition [3]: 30.1%

CCCc1cc(N/C(=N/C(C)(C)C)Nc2nccs2)c2ccccc2n1
Inhibition [1]: 51% | LD50 [2]: 600 mg/kg | inhibition [3]: 74.1%

CC(C)c1cc(N/C(=N/C(C)(C)C)Nc2nccs2)c2ccccc2n1
Inhibition [1]: 31% | LD50 [2]: > 1000 mg/kg | inhibition [3]: 12.4%

Cc1cc(N/C(=N/C23C[C@H]4C[C@@H](C2)C[C@@H](C3)C4)Nc2nccs2)c2ccccc2n1
Inhibition [1]: 17% | LD50 [2]: > 1000 mg/kg | inhibition [3]: 32%

Cc1cc(N/C(=N/C(C)(C)C)Nc2cnccn2)c2ccccc2n1
LD50 [2]: > 1000 mg/kg
